Assay outcomes (PubChem)
This is a sample that favours compounds with a hit; in the whole collection about 3.9% have one here.
HSF-1 act: increases HSF-1 driven luciferase reporter signal; NIH3T3-HGL HSF-1 luciferase reporter, MG132, 8 h; 100% = twice DMSO control signal; activation, % at 9 µM; hit rate 1.7% among 300,000;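 active = mean replicate activation of at least 50% with a set share of replicates each reaching 50%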;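 note: 0% = median of the neutral control wells and 100% = twice that signal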
HCV NS3 hel inh: blocks Hepatitis C virus NS3 helicase unwinding; AID 1800; inhibition, % at 10.9 µM; hit rate 0.56% among 290,000; NS3 helicase DNA unwinding, Cy5 molecular beacon fluorescence;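 active = inhibition above the mean of all tested compounds plus 3 SD, set per campaign, cut at about 35% in these data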;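 note: 0% = DMSO wells and 100% = thioflavine S control wells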
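System: NS3 helicase fragment of HCV / Schedule: 1 h at 25 °C / Control set: DMSO alone as 0% and 110 µM thioflavine S as 100% / Reagent: Cy5/quencher beacon DNA duplex and ATP to start / Technique: Cy5 fluorescence / Replication: singlicate / Evaluation: % inhibition of end-to-start signal ratio versus controls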
HCV core dimer: HCV core protein dimerization inhibition; TR-FRET GST/Flag-core106 dimerization, 1536-well; inhibition, % at 5 µM; hit rate 0.33% among 300,000; AID 1899;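 active = inhibition above the mean of all tested compounds plus 3 SD, set per screening campaign, cut at about 45% in these data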
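test system = GST/Flag-tagged HCV core106 proteins | probe or stimulus = Eu donor and XL665 acceptor anti-tag antibodies | times = compound-protein-antibody incubation 4 h at 22.5 °C | signal = TR-FRET, excitation 340 nm, emission 617 and 671 nm | measure = percent inhibition of core106 dimerization signal | controls = wells lacking GST-core106 and wells with excess unlabelled core106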
HSP90 refold inh: HSP90 refolding inhibition in rabbit reticulocyte lysate; luciferase refolding luminescence, 3 h; inhibition, % at 5.6 µM; hit rate 0.91% among 290,000;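 active = inhibition above the screen-wide mean plus 3 SD, computed separately per campaign, cut at about 16% in these data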;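 note: 0% = DMSO wells and 100% = 60 µM geldanamycin wells; inhibitors lower the luminescence because luciferase stays unfolded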
FID counter: displaces DNA intercalator in HCV helicase counter-screen; DNA fluorescent intercalator displacement, fluorescence; inhibition, % at 7.9 µM; hit rate 0.17% among 290,000; AID 1845; in the data active = inhibition above about 37%;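 note: 0% = vehicle and 100% = reference compound; higher means more ethidium bromide displaced from hairpin DNA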
HSF1 inh: HSF1 inhibition; NIH3T3-HGL HSE-luciferase, MG132-induced, luminescence 8 h; hits give low values; activity change, negative = inhibition, % at 7.5 µM (by protocol); hit rate 0.77% among 300,000; AID 2098;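 active = more than half of replicate wells show activity change below -50%, luminescence cut by over half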;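 note: luciferase reports HSF-1 transcriptional activity via heat shock element; 0% = median of DMSO wells and -100% = zero luminescence signal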
Numbers without * were called inactive; ? = inconclusive; . = no result given.

SMILES | HSF-1 act | HCV NS3 hel inh | HCV core dimer | HSP90 refold inh | FID counter | HSF1 inh
Cc1cccc2sc(NC(=O)C3=NN(c4ccccc4)C(=O)CC3)nc12 | 5.7 | 12.8 | 7.7 | -1.7 | -4.7 | 2.3
Cc1ccccc1N=Nc1ccc(O)c2ncccc12 | 89.4* | 7.7 | -4.5 | -0.7 | -2.8 | 66.2
CN1CCN(CCCNC(=O)CN2C(=O)COc3ccccc32)CC1 | -0.9 | 3.1 | -5.0 | -1.2 | -2.2 | -6.2
O=C(Cc1ccc(Cl)cc1)Nc1ccccc1C(=O)N1CCCC1 | 16.8 | 4.0 | -7.3 | -3.2 | -11.7 | 4.2
O=C(Nc1cc(Cl)cc(Cl)c1)N1CCCN(Cc2ccccc2)CC1 | -4.2 | -36.2 | -0.3 | 2.7 | 10.8 | -2.1
O=c1[nH]c(=O)n([C@H]2C[C@H](O)[C@@H](CO)O2)cc1F | -12.7 | 1.1 | 0.2 | 1.2 | -2.9 | -2.9
O=C(N/N=C/c1cccc(F)c1)c1cc(-c2ccco2)nc2ccccc12 | -3.9 | 39.9* | 73.5* | 2.4 | -6.4 | 11.3
CCc1cccc(C)c1NC(=O)C1CCCO1 (centres undefined) | 18.8 | -6.7 | 4.8 | -3.1 | -1.4 | -4.0
O=C(NCCSCc1ccco1)Nc1cc(Cl)cc(Cl)c1 | 32.8 | 1.9 | 6.0 | -1.3 | -0.4 | 7.0
Cc1cc2sc3ccc(C#CC4(O)CCCCC4)cc3c(=O)c2cc1C | -92.7 | . | 11.3 | . | . | -90.3*
COC(=O)c1ccc(NC(=O)CSc2nnc(-c3ccccc3)n2C)cc1 | -75.3 | -2.5 | -0.3 | -2.7 | -3.3 | -67.2*
CS(=O)(=O)c1nc(-c2ccc(F)cc2)cc(C(F)(F)F)n1 | -92.5 | 2.7 | . | 2.3 | -1.5 | -92.9*
COCc1ccc(CN2CCCC(CO)(Cc3ccccc3)C2)o1 (centres undefined) | -0.4 | 2.5 | -0.4 | 1.3 | 9.1 | -2.7
CCOc1ccc(C2N(c3ccc(F)cc3)C(=O)C3CCCN32)cc1OC (centres undefined) | -64.7 | -0.5 | -0.2 | 0.4 | -2.9 | -52.2*
CCC(=O)N(Cc1ccco1)c1nc(-c2cc(OC)ccc2OC)cs1 | 3.2 | 0.8 | 0.2 | -1.6 | -1.1 | 3.0
CCCCN(Cc1cc2cc(OC)ccc2[nH]c1=O)C(=O)c1ccco1 | 76.5* | -0.1 | 10.0 | -2.5 | -19.8 | 36.2
CCc1cccc(C)c1NC(=O)CSc1nc2ccc(N3C(=O)c4ccccc4C3=O)cc2s1 | 6.2 | -6.5 | 47.1* | -1.0 | -5.1 | -5.5
N=C1c2ccccc2CN1NC(=O)COc1ccc(Cl)cc1 | 7.0 | 4.2 | -4.7 | -2.0 | 5.3 | 4.2
C/C(CCc1oc2c(Br)cc(Br)cc2c1-c1ccc(C)o1)=N\O | 79.6* | 22.0 | 7.2 | 1.7 | -13.5 | 39.7
CC1(C)CC2CC(C)(CN2C(=O)COc2cccc3ccccc23)C1 (centres undefined) | 8.0 | -7.0 | 14.4 | -2.0 | -8.9 | 4.1
CC(C)(C)NC(=O)COC(=O)c1c2c(nc3ccccc13)CCC2 | 12.7 | 10.8 | 53.3* | -3.1 | -21.4 | -8.6
O=C(CN1CCN(c2ncccn2)CC1)Nc1ccccc1-n1cccc1 | -10.2 | -5.8 | 0.2 | -0.7 | -20.3 | 7.4
Cn1c(-c2cc3ccc(OC(=O)C(C)(C)C)cc3oc2=O)nc2ccccc21 | 57.9* | 4.1 | -6.2 | -2.7 | -27.2 | 13.9
Cc1cccc(OCC(=O)Nc2ccc(C(=O)NCC(C)C)cc2)c1 | -9.9 | -3.7 | -9.8 | -1.4 | -16.1 | -8.2
COC(=O)Cn1c(=O)c2c(nc3n2CC(C)CN3CCc2ccccc2)n(C)c1=O (centres undefined) | 63.1* | -8.0 | . | -5.0 | -39.1 | 18.0
SMILES | HSF-1 act | HCV NS3 hel inh | HCV core dimer | HSP90 refold inh | FID counter | HSF1 inh
CCOc1cc(/C=C2\C(=O)N(c3nc(-c4ccc(Br)cc4)cs3)N=C2c2ccccc2)ccc1O | 8.9 | 20.3 | 54.6* | 1.2 | -19.3 | 11.0
O=C(COc1ccc2c3c(c(=O)oc2c1)CCC3)NCC(O)c1ccccc1 (centres undefined) | 0.7 | -4.0 | -2.3 | 0.0 | -18.9 | -1.8
Nc1ncnc2nc(N3CCN(C(=O)c4ccccc4)CC3)[nH]c12 | -80.2 | -0.9 | 0.1 | -1.3 | 0.8 | -72.6*
O=c1[nH]c2ccccc2nc1/C=C/c1ccccc1 | 98.7* | 1.4 | -0.2 | -5.0 | 1.1 | 62.1
COc1ccc(C(=S)Nc2ccc(C)cc2)cc1 | 63.1* | -3.4 | -2.9 | -2.3 | -4.2 | 29.5
Cc1cccc(NC(=O)c2onc3c2CCCC3)c1C | 65.3* | -4.9 | -3.0 | -2.2 | -2.6 | 18.6
CCOC(=O)c1c(/N=C/C2=C(O)CCCC2=O)sc2c1CCCC2 | -22.7 | 10.8 | -6.2 | 0.8 | -2.1 | -13.7
CC(=O)N(c1ccccc1)c1nnc(-c2cnc(C)cn2)s1 | 54.5* | 1.5 | -1.6 | 0.8 | -7.1 | 17.6
CCOC(=O)Cc1nnc(Nc2cccc(C)c2)c2ccccc12 | 80.3* | -9.1 | -0.8 | 3.1 | -17.6 | 65.4
O=c1[nH]c2ccccc2n1CCC1CCCCC1 | ? | 0.5 | 1.6 | 2.5 | -27.0 | 43.6
O=C(CSc1ncnc2c1nnn2-c1ccc(F)cc1)NCC1CCCO1 (centres undefined) | 73.9* | 0.9 | 3.7 | 5.3 | 0.7 | 46.4
C/C(=N\O)C1(C)N(O)C(C)(C)C(c2ccco2)=[N+]1[O-] (centres undefined) | 7.2 | -5.6 | -4.5 | 4.7 | -1.3 | -1.5
O=C(CN(C(=O)c1csnn1)c1ccc(F)c(Cl)c1)NCc1ccc(F)cc1 | 71.9* | 3.7 | -3.4 | 2.7 | -23.6 | 22.5
O=C(Cn1cnc2c(nnn2Cc2ccc(Cl)cc2)c1=O)N1CCCc2ccccc21 | -59.2 | 0.1 | 7.8 | -1.2 | -1.3 | ?
Cc1nnc(NC(=O)C2CCN(C(=O)c3ccco3)CC2)s1 | -2.9 | 9.6 | -2.7 | 16.4* | -15.4 | -0.5
Cc1ccc(C)c(C(=O)CN2C(=O)NC3(CCC(C)CC3)C2=O)c1 (centres undefined) | -32.9 | -1.3 | 0.9 | -0.5 | -2.1 | -21.0
Cc1ccc(/C=c2/sc3n(c2=O)CCCN=3)o1 | 48.4 | 7.0 | -7.9 | 0.5 | -2.6 | 25.9
Cn1nc(N)c2c(-c3ccc(Cl)cc3)c(C#N)c(N)nc21 | -8.2 | -9.9 | -19.6 | 3.4 | -3.8 | -9.4
Nc1nc(CCl)nc(Nc2cccc3ccccc23)n1 | -78.9 | 19.9 | 2.2 | 0.6 | -4.4 | -77.3*
O=C(Cc1ccc(Cl)cc1)c1ccc(O)cc1 | 52.0* | -0.9 | -2.0 | -2.8 | -0.9 | 21.6
CC(C)c1cc(C(=O)N2CCCC(N3CCN(c4ccc(F)cc4)CC3)C2)no1 (centres undefined) | -3.4 | 1.2 | -2.0 | -7.3 | -20.4 | -2.6
NC(=S)NN=C1c2cc(OCCN3CCOCC3)ccc2-c2ccc(OCCN3CCOCC3)cc21 | 14.8 | 9.5 | -19.2 | -1.8 | 54.2* | 1.3
CCCn1c(NC(=O)c2ccccc2)nc2ccccc21 | 5.9 | 6.1 | 5.7 | 2.5 | -13.8 | -0.2
